Rows were chosen to be rich in hits. Some 1.8% of all compounds tested hit in one or more screens of this group.
Cneo AK release: Cryptococcus neoformans cell lysis inducers, primary screen, AK release luminescence, single concentration; C. neoformans lysis, adenylate kinase release luminescence, 4 h; normalised: neutral wells 0, clomiphene wells 100; lysis activity, % at 15 µM; hit rate 0.2% among 360,000; AID 651654, 2012;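 active = mean lysis activity across replicates of at least 80%, whatever share of replicates individually reach that level; inactive = mean lysis activity below 80%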
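Schedule: static 4 h at 37 °C with compound, 1 h detection; system: C. neoformans cells; benchmarks: Clomiphene as positive control; buffer or medium: fresh YPD medium; measure: luminescence rise reflecting yeast cell lysis; measured by: luminescent adenylate kinase detection reagent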
hiPSC survival: enhancers of single-cell hiPSC survival, primary screen, ATPlite luminescence. hit rate 0.044% among 360,000. 100% = ROCK inhibitor wells, 0% = DMSO. survival enhancement, % at 20 µM. AID 602274, 2012; in the data active = survival enhancement above about 18%;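 note: cells exposed to compounds for 16 hours before the ATP read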
SKN-1 inh: suppressors of acrylamide-induced Pgst-4::GFP reporter in worms, primary screen, SKN-1 inhibitor project, whole organism, uHTS, GFP/RFP fluorescence ratio, strain VP596. C. elegans VP596 Pgst-4::GFP/RFP ratio, 24 h. inhibition, % at 21.8 µM. hit rate 0.49% among 360,000;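 active = interference check ratio from 0.5 to 1.5 plus GFP to RFP signal ratio inhibition reaching or exceeding a fixed threshold, cut at about 30% in these data, passing the limit was not always enough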
DAGLB inhibitor: DAGLB lipase inhibitors, primary screen, biochemical, fluorescence, HTS. Diacylglycerol lipase-beta (Homo sapiens), Q8NCG7. HEK293T DAGLB membrane lysate, EnzChek fluorogenic substrate. inhibition, % at 5.17 µM. hit rate 0.059% among 340,000. AID 504411, 2011; in the data active = inhibition above about 34%;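 note: 0% = enzyme with vehicle and 100% = wells lacking enzyme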
Target sequence (Q8NCG7 whole entry, looked up): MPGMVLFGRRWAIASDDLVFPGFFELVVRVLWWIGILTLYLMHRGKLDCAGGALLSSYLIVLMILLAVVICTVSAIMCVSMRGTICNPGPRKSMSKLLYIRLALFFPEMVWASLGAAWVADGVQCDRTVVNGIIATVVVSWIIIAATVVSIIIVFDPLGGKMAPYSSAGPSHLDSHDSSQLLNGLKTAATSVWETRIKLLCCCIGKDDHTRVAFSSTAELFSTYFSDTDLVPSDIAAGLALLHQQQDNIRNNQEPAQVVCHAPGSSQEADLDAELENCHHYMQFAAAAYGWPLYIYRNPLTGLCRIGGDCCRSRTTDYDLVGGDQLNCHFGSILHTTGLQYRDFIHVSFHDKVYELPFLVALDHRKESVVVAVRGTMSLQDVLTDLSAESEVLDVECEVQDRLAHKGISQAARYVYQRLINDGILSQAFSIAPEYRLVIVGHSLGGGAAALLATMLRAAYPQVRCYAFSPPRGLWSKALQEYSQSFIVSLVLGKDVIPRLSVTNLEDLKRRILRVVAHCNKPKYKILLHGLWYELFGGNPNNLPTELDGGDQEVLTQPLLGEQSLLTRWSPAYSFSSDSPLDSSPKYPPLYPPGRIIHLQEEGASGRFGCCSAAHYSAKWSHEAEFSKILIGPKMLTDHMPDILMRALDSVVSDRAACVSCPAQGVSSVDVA
MT1-MMP act inh: blockers of MT1-MMP proenzyme processing, primary screen, HT1080 RFP-PRO-GFP cells, GFP/RFP fluorescence. GFP/RFP ratio fluorescence, overnight; percent of plate control window, DMSO zero. GFP/RFP ratio change, % at 20 µM. hit rate 0.061% among 360,000. AID 651647, 2012;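 active = GFP/RFP ratio change of at least 30% with cell ATP level not reduced by more than half and red fluorescence within 50% of control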
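Test system: HT1080 RFP-PRO-GFP cells; Benchmarks: DMSO and RFP-L50D-GFP cell wells; Timing: cells overnight before dosing, compound overnight, 37 °C, 5% CO2; Compound: one 20 µM compound dose with 1% DMSO; Read-out: GFP/RFP fluorescence ratio.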
rRNA inh HTS: reduced GFP signal of wild-type E. coli, primary screen, bacterial rRNA inhibitor project, GFP/RFP fluorescence, OD600, single point; E. coli WT GFP vs humanized-ribosome RFP mutants, 24 h; hits give low values; DMSO median 0, no signal -100; GFP signal change (wild-type ribosome), % (concentration not given with the values); hit rate 1.6% among 350,000; AID 720706, 2013;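 active = significant combined selectivity score with lowered wild-type GFP, culture density cut under 30%, mutant RFP and density less affected; inactive = any of these conditions unmet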
The depositor's hits bear a star; / = not tested or not shown.

SMILES	Cneo AK release	hiPSC survival	SKN-1 inh	DAGLB inhibitor	MT1-MMP act inh	rRNA inh HTS
C[C@@H]1CCCCO[C@@H](CN(C)Cc2ccc(C(=O)Nc3ccccc3N)cc2)[C@@H](C)CN([C@H](C)CO)C(=O)c2cc(NC(=O)C3CCCCC3)ccc2O1	/	/	/	/	/	0
Cc1nn(-c2ccccc2)nc1C(=O)NNC(=O)c1cccc2ccccc12	2	0	-2	-1	3	-21*
c1ccc(CCNc2nnnn2-c2ccccc2)cc1	-2	4	37*	1	1	/
CCOC(=O)C1CCCN(Cc2ccccc2F)C1 (stereo not drawn)	1	0	3	1	7	/
CC(C)(C)[C@H]1C=C(C(=O)N2CCCCCCC2)O[C@@H](OCc2ccc(CO)cc2)C1	6	/	/	/	/	/
Fc1ccc(COc2ccc(-c3nnco3)cc2)c(Cl)c1	1	0	87*	-3	2	-1
O=C1O[C@H](c2ccccc2)[C@H](c2ccccc2)N2[C@H]1[C@@H](C(=O)N1CCCCCCC1)[C@]1(C(=O)Nc3ccc(C#CC4=CCCCC4)cc31)[C@H]2c1ccc(O)cc1	31	/	/	/	/	/
Cc1cc(C)cc(OCc2ccc(C(=O)NN)o2)c1	/	1	-8	-8	-3	-23*
COc1cc(/C=C2\SC(=S)N(C(C(=O)O)c3ccccc3)C2=O)cc(OC)c1OC (stereo not drawn)	1	1	3	5	5	-26*
Clc1ccc2oc(-c3cccnc3)nc2c1	/	4	50*	-5	-4	/
C[C@H](O)C#Cc1ccc2c(c1)O[C@@H](CN(C)Cc1ccncc1)[C@H](C)CN([C@H](C)CO)S2(=O)=O	-1	/	/	/	/	-3
COc1ccc(C[C@H]2CCn3cc(nn3)COCCNC2=O)cc1	/	/	/	/	/	2
O=c1cc(C(F)(F)F)[nH]c2ccc(C(F)(F)F)cc12	/	1	14	-2	11	-50*
O=c1c(Cc2c(F)cccc2Cl)c(O)ccn1C1CC1	/	-1	6	-1	1	-31*
N=C(N)c1ccc(N=Nc2c(O)ccc3c2[nH]c2ccccc23)cc1	/	-2	-1	19	4	-30*
Cc1cccc2cc(-c3ccccc3)c(-c3ccccc3)c[n+]12	12	-2	4	4	0	-42*
CC(C)NC(=O)N1[C@H](CO)[C@H](c2ccccc2)C12CN(C(=O)CN(C)C)C2	/	/	/	/	/	2
CCCNC(=O)N(C)C[C@@H]1Oc2cc(-c3ccncc3)ccc2S(=O)(=O)N([C@@H](C)CO)C[C@H]1C	3	/	/	/	/	6
CCOc1ccc(CC(=O)Nc2cccc(-c3ccc4nnc(C)n4n3)c2)cc1	-3	1	-11	3	20	-34*
O=[N+]([O-])c1ccc(NCc2ccc(Cl)cc2)nc1	-2	-1	43*	-3	4	-44
O=C(Nc1c(Cl)cccc1Cl)c1cc(-c2ccco2)on1	-1	1	-8	-2	-2	-13
CCOC(=O)C1NN=C(C(=O)c2ccccc2)C1c1ccccc1 (stereo not drawn)	/	-2	-2	-3	3	-15
O=C(O)c1ccc(-c2nc(-c3ccccc3)cs2)cc1	/	0	1	2	3	-20*
CC1CC(C)(C)NC(=S)N1CCCC(=O)Nc1ccc(Br)cc1 (stereo not drawn)	1	0	8	2	0	-37*
O=C(O)CC1(CC(=O)NCc2ccc(-c3cccs3)cc2)CCCCC1	-3	0	-3	-1	3	-20*
SMILES	Cneo AK release	hiPSC survival	SKN-1 inh	DAGLB inhibitor	MT1-MMP act inh	rRNA inh HTS
COc1ccc(NCC(O)COc2ccc(C(C)(C)C)cc2)cc1 (stereo not drawn)	/	0	-1	-8	16	-30
Cc1noc(C)c1NC(=O)N(C)C[C@@H]1Oc2ccc(NS(=O)(=O)c3cn(C)cn3)cc2CC(=O)N([C@H](C)CO)C[C@@H]1C	-2	/	/	/	/	4
CC(C)NC(=O)N(C)C[C@@H]1OCCCC[C@@H](C)Oc2ccc(NC(=O)Cc3ccccc3)cc2C(=O)N([C@@H](C)CO)C[C@H]1C	-1	/	/	/	/	1
CC[N+](CC)(CC#Cc1ccccc1)CC(=O)c1ccc(Cl)cc1	/	0	10	2	-13	-23*
O=C(Nc1ccc2nc(-c3ccccc3)oc2c1)c1ccco1	-2	-4	75*	-5	5	/
O=C(NCc1cc(C(F)(F)F)cc(C(F)(F)F)c1)C1CC(c2ccccc2[N+](=O)[O-])=NO1 (stereo not drawn)	2	-1	-10	-6	3	-27
Cc1ccc(-c2nnc(-c3cccs3)o2)cc1	/	0	36*	-13	-4	6
O=C(C[C@@H]1CC[C@@H](NC(=O)NC2CCCC2)[C@H](CO)O1)NCc1ccc(F)cc1	1	/	/	/	/	2
CS(=O)(=O)N1CCN(c2ccccc2NC(=S)NC(=O)c2ccco2)CC1	2	0	-4	-1	-7	-28*
Cc1ccc(NC(=O)c2cccs2)cc1NC(=O)c1ccco1	3	1	44*	0	1	/
Cc1ccc(S(=O)(=O)N(C)c2cc(S(=O)(=O)Nc3ccncc3)c(C)cc2C)cc1	/	-1	0	4	2	/
CNS(=O)(=O)c1cc(N(C)S(=O)(=O)c2ccc(C)cc2)c(C)cc1C	/	0	-12	-1	-1	-45*
CN(C)CCCN(C(=O)CCc1ccccc1)c1nc2c(F)cccc2s1	7	-1	-3	-4	-3	/
CCC(=O)N1CC[C@@H]2[C@H]1c1cc(-c3cccc(OC)c3)ccc1N(C)[C@@H]2CO	1	/	/	/	/	0
COc1cc(/C=C2\CCc3c2nc2ccccc2c3C(=O)O)cc(OC)c1OC	-56	-1	5	2	4	-4
COc1cc(CCC(=O)OCC(=O)Nc2ccc(F)cc2F)cc(OC)c1OC	0	0	40*	-1	0	1
Nc1c(O)ccc2c1C(=O)c1ccccc1C2=O	/	/	/	/	/	-56*
CC(C)CC#Cc1cnc2c(c1)C(=O)N([C@H](C)CO)C[C@@H](C)[C@@H](CN(C)C(=O)c1ccc3c(c1)OCO3)O2	89*	/	/	/	/	2
OC[C@H]1[C@H](c2ccc(C#Cc3ccccc3)cc2)[C@H]2CN(Cc3cncnc3)CCCCN21	1	/	/	/	/	-34
COc1ccc(-c2csc(-c3ccc(O)cc3)n2)cc1	/	0	-3	-7	0	-28*
